Screening results from PubChem.
The full list was thinned out, with hits kept by preference.
CHOP inhibitor: blocks CHOP induction under ER stress. CHO-K1 CHOP-promoter luciferase, tunicamycin-induced, 15-18 h. inhibition, % at 10 µM. 220,000 tested, 3.8% active. AID 2732;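 active = compounds that reduced the stress-induced luciferase reporter signal by more than about 70% of percent inhibition, limit read from the data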
UPR XBP1 act: activators of adaptive arm of unfolded protein response (XBP1). CHO-XBP1 luciferase reporter, IRE1-XBP1 UPR activation, luminescence; percent of tunicamycin response, DMSO as zero. activation, % at 20 µM. 330,000 tested, 0.33% active. AID 463104;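 active = versus positive control, 20 µM dose yields 30% or more activation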
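Material: CHO-XBP1 cells stably carrying IRE1-XBP1-driven luciferase reporter / Amount: 1000 cells per well / Compound: 20 µM, 1% DMSO / Times: 6 h treatment, 37 °C / Detection: luciferase luminescence / Measure: % activation of reporter signal versus tunicamycin and DMSO controls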
UPR CHOP act: activators of apoptotic arm of unfolded protein response (CHOP); activation, % at 10 µM; CHO-CHOP luciferase reporter, UPR activation, luminescence; percent of tunicamycin response over DMSO baseline; 330,000 tested, 0.34% active;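 active = at 10 µM dose, activation of 40% or more, normalized to positive control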
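Assay system: CHO cells with stable CHOP pathway luciferase reporter; Buffer or medium: F12 plus 10% serum; Times: 16-18 h cell attachment, then 6 h compound exposure, 37 °C; Signal: luciferase luminescence; Read-out basis: percent activation relative to tunicamycin control; Control set: tunicamycin high control, DMSO low control.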
Jurkat NFkB inh: inhibitors of the PMA/ionomycin-induced NF-kB reporter in Jurkat cells; inhibition, % at 4 µM; 330,000 tested, 0.53% active; AID 435003; PMA/ionomycin-induced NF-kB luciferase reporter, luminescence; in the data active = inhibition above about 50%
697 NFkB inh: lowers PMA/ionomycin-induced NF-kB signal in 697 B cells | 697 B-cell NF-kB luciferase reporter, 16 h | 330,000 tested, 0.33% active | AID 435022 | inhibition, % at 4 µM; in the data active = inhibition above about 35%
UPR XBP1 confirm: adaptive UPR (XBP1) activation, confirmed. 1,000 tested, 63% active. shares compounds with UPR XBP1 act. AID 485299. CHO-XBP1 IRE1-XBP1 luciferase reporter, luminescence. activation, % at 20 µM;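 active = reporter signal at least 30% of the positive control's activation in two or more of four replicate wells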
Numbers stand for hits; - = inactive; . = no result shown.

SMILES	CHOP inhibitor	UPR XBP1 act	UPR CHOP act	Jurkat NFkB inh	697 NFkB inh	UPR XBP1 confirm
c1ccc(CNc2nc(NCc3ccccc3)c3ccccc3n2)cc1	-	58.8	-	-	-	-
Cc1cc(N2CCOCC2)nc(SCc2ccc(Cl)cc2Cl)n1	-	-	-	-	-	.
COc1ccccc1N(CC(=O)Nc1ccccc1C(=O)N1CCOCC1)S(C)(=O)=O	.	-	-	-	-	.
CC(C)N(CCNC(=O)c1nn(Cc2ccccc2)c(=O)c2ccccc12)C(C)C	.	-	-	-	-	.
Cc1ccc(S(=O)(=O)/N=C2\C=C(Nc3cccc(C(=O)O)c3)C(=O)c3ccccc32)c(C)c1	.	-	-	-	-	.
O=c1cc(CN2CCN(c3ccccc3)CC2)c2cc(O)c(-c3ccccc3)cc2o1	-	60	-	-	-	113
N#C/C(=C\c1ccc(N2CCCC2)c([N+](=O)[O-])c1)c1nc2ccccc2[nH]1	-	111	-	-	-	71
Clc1ccc(Sc2oc(/C=N/n3cnnc3)cc2Br)cc1	-	-	-	-	-	.
N#CCn1c(Cc2ccccc2)nc2ccccc2c1=O	.	31.5	-	-	-	-
Cc1ccc(NC(=O)Cn2c(/C=C/c3ccccc3)nc3ccccc32)cc1C	-	51.3	-	-	-	34.9
CC(=O)c1cccc(NC(=S)N2CCN(CCN3C(=O)c4cccc5cccc(c45)C3=O)CC2)c1	-	159	-	-	-	-
O=c1c2ccccc2oc2cc(C#CC3(O)CCCCC3)ccc12	.	-	-	-	-	.
COc1ccc(/C=C2\SC(=S)N(CCCC(=O)Nc3cc(C)on3)C2=O)cc1OC	.	41.6	-	-	-	-
Cc1ccnc(N2C3CCC2CC(O)(c2ccccc2)C3)n1 (configuration not stated)	-	-	-	-	-	.
CCN1C(=O)/C(=C2/Sc3ccc(OC)cc3N2C)SC1=Nc1cccc(O)c1	-	69.6	-	-	-	-
O=C(Nc1ccccc1N1CCCC1)c1ccccc1Cl	.	-	-	-	-	.
CNC(=O)c1ccc(-n2nc(C)cc2-c2ccccc2)cc1	-	43.8	-	-	-	-
Cc1ccc(C(C(=O)NCc2ccco2)N(C(=O)CNC(=O)c2cccs2)c2c(C)cc(C)cc2C)cc1 (configuration not stated)	73.7	35.6	-	-	-	32.1
COc1ccc(NC(=O)COC(=O)CCCOc2ccc(Cl)cc2Cl)cc1	-	75.2	-	-	-	-
COc1ccccc1NC(=O)NC1(C(=O)N2CCCCC2)CCCCC1	.	-	-	-	-	.
Cc1ccc(O)c(NC(=S)NC(=O)Cc2ccc(Cl)cc2)c1	.	52	-	-	-	86
CCCCCCCCCCOC(=O)Cn1c(COc2cccc(C)c2)[n+](C)c2ccccc21	.	34.3	-	-	-	-
COC(=O)CSc1nc(N)c2c3c(sc2n1)C(c1ccccc1)SC(c1ccccc1)C3 (configuration not stated)	-	38.0	-	-	-	-
O=C(/C=C/c1ccc([N+](=O)[O-])cc1)c1cccs1	-	-	-	-	-	.
CC(=O)Nc1cccc(NC(=O)C(C)N2c3cccc4cccc(c34)S2(=O)=O)c1 (configuration not stated)	.	-	-	-	-	.
SMILES	CHOP inhibitor	UPR XBP1 act	UPR CHOP act	Jurkat NFkB inh	697 NFkB inh	UPR XBP1 confirm
Cc1onc(-c2ccccc2Cl)c1C(=O)NCc1cccnc1	-	-	-	-	-	.
Cc1ccc(C(=O)CSc2nc3ccccc3c(=O)[nH]2)cc1C	-	-	-	-	-	.
COc1ccc(Cc2nnc(N/N=C/c3ccc(N(C)C)cc3)[nH]c2=O)cc1OC	-	31.5	-	-	-	50.8
CCn1cc(C(=O)OCC(=O)Nc2cccc(S(=O)(=O)N3CCOCC3)c2)c(=O)c2ccc(C)nc21	-	44.2	-	-	-	-
O=C(Oc1ccccc1)c1cccnc1Oc1ccccc1	-	-	-	-	-	.
O=C(Cc1ccccc1)c1c[nH]c(C(=O)C(Cl)(Cl)Cl)c1	.	38.8	-	-	-	49.5
O=C(Nc1nc(-c2cccnc2)cs1)c1cccc([N+](=O)[O-])c1	88	31	-	-	-	-
Cc1ccccc1-c1nc2cc(Cl)ccc2c(=O)o1	.	48.6	-	-	-	-
Cc1ccc(-c2ccnc(-c3ccc(O)cc3)n2)cc1	-	34	-	-	-	36
N#Cc1ccc(COC(=O)c2cnc(Cl)c(Cl)c2)cc1	.	-	-	-	-	.
O=C(NC1CCCCCC1)c1ccc(CS(=O)(=O)Cc2ccccc2F)o1	.	-	-	-	-	.
CCOc1cccc2sc(N(CCCN(C)C)C(=O)c3ccc(S(=O)(=O)N4CCc5ccccc5C4)cc3)nc12	.	34.7	-	-	-	-
Cc1ccc2nc(N/C(=N/S(=O)(=O)c3ccc(F)cc3)c3ccccc3)sc2c1	-	-	-	-	-	.
CCCCCOCC(O)CCC(=O)NN (configuration not stated)	-	34.4	-	-	-	-
Cc1ccnc(NC(=O)c2ccc([N+](=O)[O-])s2)c1	.	-	-	-	-	.
COc1ccccc1CNC(=O)c1cc(C(=O)CC(C)C)c[nH]1	.	-	-	-	-	.
O=S(=O)(c1ccccc1)N1CCN(C(=S)Nc2ccc(F)cc2)CC1	-	-	-	-	-	.
O=C(Nc1cccc(Cl)c1)c1nc[nH]c1C(=O)NCCCCNC(=O)c1[nH]cnc1C(=O)Nc1cccc(Cl)c1	.	60.2	-	-	-	-
CN(CC(=O)Nc1ccccc1Br)C(=O)COc1ccc2ccccc2c1	.	-	-	-	-	.
Cn1c(=O)[nH]c(=O)c2c1nc(N1CCc3ccccc3C1)n2CCSc1nc2ccccc2s1	-	34	-	-	-	-
Cc1ccc(CNC(=O)c2ccc3c(=O)n4c(-c5ccc(C)cc5)csc4nc3c2)cc1	79.1	46.3	-	-	-	120.0
N#Cc1ccc(-c2ccc(F)cc2)nc1Oc1ccc(Cl)c(Cl)c1	-	38	-	-	-	-
O=C(O)c1ccccc1C(=O)Nc1cccc([N+](=O)[O-])c1	-	-	-	-	-	.
Cc1nc(NC(=O)CSc2ccc(-c3nc4ccccc4[nH]3)cn2)sc1C	-	54	-	-	-	85
CCCCCn1c(N)c(-c2nc3ccccc3o2)c2c([N+](=O)[O-])nn(CC)c(=O)c21	-	38	-	-	-	53
CCOc1cccc(C(=O)N/N=C/c2coc3ccccc3c2=O)c1	.	-	-	-	-	.
